ChEMBL document CHEMBL1649412, “Discovery and SAR of 5-(3-chlorophenylamino)benzo[c][2,6]naphthyridine-8-carboxylic acid (CX-4945), the first clinical stage inhibitor of protein kinase CK2 for the treatment of cancer” (J Med Chem, 2011)

Key:
Casein kinase II = Casein kinase II (Homo sapiens, UniProt P19784+P67870+P68400); experiment: Inhibition of human recombinant CK2 assessed as inhibition of [gamma33P]ATP incorporation into substrate by […]; type: protein-complex assay
LNCaP = experiment: Antiproliferative activity against human LNCAP cells after 4 days by alamar blue assay; type: functional, cell-based; conditions: 96 h
BXPC-3 = experiment: Antiproliferative activity against human BxPC3 cells after 4 days by alamar blue assay; type: functional, cell-based; conditions: BXPC-3, 96 h
A549 = experiment: Antiproliferative activity against human A549 cells after 4 days by alamar blue assay; type: functional, cell-based; conditions: A549, 96 h
[1] = Antiproliferative activity against human H1299 cells after 4 days by alamar blue assay; type: functional, cell-based; conditions: NCI-H1299, 96 h
K562 = experiment: Antiproliferative activity against human K562 cells after 4 days by alamar blue assay; type: functional, cell-based; conditions: K562, 96 h
MCF7 = experiment: Antiproliferative activity against human MCF7 cells after 4 days by alamar blue assay; type: functional, cell-based; conditions: MCF7, 96 h
MDA-MB-231 = experiment: Antiproliferative activity against human MDA-MB-231 cells after 4 days by alamar blue assay; type: functional, cell-based; conditions: MDA-MB-231, 96 h
A-375 = experiment: Antiproliferative activity against human A375 cells after 4 days by alamar blue assay; type: functional, cell-based; conditions: A-375, 96 h
PC-3 = experiment: cells; conditions: Homo sapiens, PC-3, 96 h
MIA PaCa-2 = experiment: cells; conditions: Homo sapiens, MIA PaCa-2, 96 h
Jurkat = experiment: cells; conditions: Homo sapiens, 96 h
cells = conditions: Homo sapiens, Hs-578T, 96 h
HCT-116 = experiment: cells; conditions: Homo sapiens, HCT-116, 96 h
[2] = target: T1, Poly [ADP-ribose] polymerase 1 (Homo sapiens, UniProt P09874); conditions: 1 uM
T1 sequence (P09874 whole entry): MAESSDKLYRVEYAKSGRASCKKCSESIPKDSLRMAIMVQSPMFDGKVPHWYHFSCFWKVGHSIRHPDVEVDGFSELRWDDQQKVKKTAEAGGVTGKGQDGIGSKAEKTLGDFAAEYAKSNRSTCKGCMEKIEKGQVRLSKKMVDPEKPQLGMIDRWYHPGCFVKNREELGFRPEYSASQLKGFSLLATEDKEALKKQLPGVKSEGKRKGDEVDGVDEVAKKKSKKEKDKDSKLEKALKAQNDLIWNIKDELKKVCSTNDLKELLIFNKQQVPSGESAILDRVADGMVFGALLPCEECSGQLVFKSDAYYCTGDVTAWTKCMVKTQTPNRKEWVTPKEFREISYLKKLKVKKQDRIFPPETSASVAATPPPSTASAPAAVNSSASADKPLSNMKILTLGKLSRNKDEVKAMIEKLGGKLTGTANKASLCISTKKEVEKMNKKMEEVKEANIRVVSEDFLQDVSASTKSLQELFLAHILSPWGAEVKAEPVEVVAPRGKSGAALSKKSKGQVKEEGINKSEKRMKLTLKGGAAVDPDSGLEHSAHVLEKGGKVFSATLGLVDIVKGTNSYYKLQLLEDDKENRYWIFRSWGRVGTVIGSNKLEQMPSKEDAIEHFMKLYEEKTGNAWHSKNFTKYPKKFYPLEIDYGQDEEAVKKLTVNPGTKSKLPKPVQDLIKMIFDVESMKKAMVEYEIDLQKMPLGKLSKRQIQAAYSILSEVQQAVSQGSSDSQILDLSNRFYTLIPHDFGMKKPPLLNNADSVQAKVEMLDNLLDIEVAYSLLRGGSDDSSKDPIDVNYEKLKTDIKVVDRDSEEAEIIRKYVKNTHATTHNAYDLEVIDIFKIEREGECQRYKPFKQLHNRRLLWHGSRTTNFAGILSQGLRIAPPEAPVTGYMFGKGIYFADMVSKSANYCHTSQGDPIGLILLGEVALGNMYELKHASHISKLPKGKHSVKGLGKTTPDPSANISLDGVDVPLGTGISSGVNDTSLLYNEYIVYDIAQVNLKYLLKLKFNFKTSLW

[3] = Inhibition of CK2 assessed as inhibition of [gamma32P]GTP incorporation into substrate by liquid scintillation counting
[4] = target: T1, Poly [ADP-ribose] polymerase 1; experiment: Inhibition of PARP1 by chemiluminescence assay
Outline: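 Chemiluminescent PARP1 kit in histone-coated wells: compound plus PARP-HSA enzyme (0.1 unit/well) with cocktail containing activated DNA, 60 min at ambient temperature; washed, streptavidin-HRP 30 min, then PeroxyGlo chemiluminescent substrates read on plate reader.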

Chain of Casein kinase II (P67870 whole entry): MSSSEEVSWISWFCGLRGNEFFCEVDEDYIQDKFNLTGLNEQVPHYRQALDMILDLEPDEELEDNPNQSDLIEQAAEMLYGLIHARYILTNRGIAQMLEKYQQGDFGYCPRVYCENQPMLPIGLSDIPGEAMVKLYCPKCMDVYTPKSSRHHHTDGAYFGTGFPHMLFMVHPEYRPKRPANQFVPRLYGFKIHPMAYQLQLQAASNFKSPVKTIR
Chain of Casein kinase II (P68400 whole entry): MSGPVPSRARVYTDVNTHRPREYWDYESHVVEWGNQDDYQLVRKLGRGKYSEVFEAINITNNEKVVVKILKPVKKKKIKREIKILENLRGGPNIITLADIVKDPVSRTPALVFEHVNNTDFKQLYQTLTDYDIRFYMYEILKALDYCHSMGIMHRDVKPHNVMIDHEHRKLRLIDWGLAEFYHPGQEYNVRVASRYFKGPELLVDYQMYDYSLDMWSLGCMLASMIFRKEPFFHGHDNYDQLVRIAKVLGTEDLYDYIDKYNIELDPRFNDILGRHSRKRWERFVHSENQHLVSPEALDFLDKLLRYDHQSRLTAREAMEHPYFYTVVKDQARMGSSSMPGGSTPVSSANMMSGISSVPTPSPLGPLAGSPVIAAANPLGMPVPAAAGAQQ
Chain of Casein kinase II (P19784 whole entry): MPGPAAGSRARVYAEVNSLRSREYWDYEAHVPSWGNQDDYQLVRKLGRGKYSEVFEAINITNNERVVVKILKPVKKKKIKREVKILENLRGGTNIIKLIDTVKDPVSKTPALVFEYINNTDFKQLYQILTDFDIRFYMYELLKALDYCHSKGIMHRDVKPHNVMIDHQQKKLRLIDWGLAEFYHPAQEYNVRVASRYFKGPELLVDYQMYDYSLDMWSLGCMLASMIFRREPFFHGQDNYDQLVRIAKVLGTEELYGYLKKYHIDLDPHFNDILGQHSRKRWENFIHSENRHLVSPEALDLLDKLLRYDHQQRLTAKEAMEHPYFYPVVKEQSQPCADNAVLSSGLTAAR

SMILES: O=C(O)c1ccc2c(c1)nc(Nc1cccc(Cl)c1)c1ncccc12
- IC50 (Casein kinase II): > 0.5 µM

SMILES: NS(=O)(=O)c1cccc(Nc2nc3cc(C(=O)O)ccc3c3cnccc23)c1
- IC50 (Casein kinase II): 0.043 µM

SMILES: O=C(O)c1ccc2nc(Nc3cccc(Cl)c3)c3ccncc3c2c1
- IC50 (Casein kinase II): 0.35 µM

SMILES: O=C(O)c1ccc2c(c1)nc(Nc1ccc(F)c(Cl)c1)c1ccncc12
- IC50 (LNCaP): 4.6 µM
- IC50 (BXPC-3): 7.7 µM
- IC50 (A549): 6.8 µM
- IC50 [1]: 3.1 µM
- IC50 (K562): 5 µM
- IC50 (MCF7): 8.2 µM
- IC50 (MDA-MB-231): 6.1 µM
- IC50 (A-375): 3.2 µM
- IC50 (PC-3): 4.9 µM
- IC50 (MIA PaCa-2): 3.6 µM
- IC50 (Jurkat): 2.7 µM
- IC50 (cells): 3.3 µM
- IC50 (HCT-116): 6 µM

SMILES: O=C(O)c1ccc2c(c1)nc(NCCCO)c1ccsc12
- inhibition [2]: 12%

SMILES: O=C(O)c1ccc2c(c1)nc(Nc1ccccc1)c1cnccc12
- IC50 (Casein kinase II): > 0.5 µM

SMILES: OC[C@H]1O[C@@H](n2cnc3cc(Cl)c(Cl)cc32)[C@H](O)[C@@H]1O [DICHLORORIBOBENZIMIDAZOLE]
- IC50 [3]: 15 µM

SMILES: N#Cc1cccc(Nc2nc3cc(C(=O)O)ccc3c3cnccc23)c1
- IC50 (LNCaP): 15.5 µM
- IC50 (BXPC-3): 3.6 µM
- IC50 (A549): > 50 µM
- IC50 (K562): 9.2 µM
- IC50 (MCF7): 41 µM
- IC50 (MDA-MB-231): 28.7 µM
- IC50 (PC-3): 26.4 µM
- IC50 (MIA PaCa-2): > 10 µM
- IC50 (Jurkat): 22 µM
- IC50 (cells): 35.6 µM
- IC50 (HCT-116): > 10 µM

SMILES: O=C(O)c1ccc2c(c1)nc(Nc1cccc(Cl)c1)c1cnccc12
- IC50 (Casein kinase II): > 0.5 µM

SMILES: O=C(O)c1ccc2c(c1)nc(Nc1cccc(F)c1)c1ccncc12
- IC50 (A549): 16.7 µM
- IC50 [1]: 8.3 µM
- IC50 (K562): > 10 µM
- IC50 (PC-3): 9.2 µM
- IC50 (MIA PaCa-2): 6 µM
- IC50 (Jurkat): 3.2 µM
- IC50 (cells): 5.9 µM
- IC50 (HCT-116): 7.6 µM

SMILES: O=C(O)c1ccc2c(c1)nc(NC1CCCC1)c1ccncc12
- IC50 (Casein kinase II): 0.027 µM

SMILES: Cc1c(C(=O)O)ccc2c1nc(Nc1cccc(Cl)c1)c1ccncc12
- IC50 (Casein kinase II): 0.006 µM

SMILES: COc1cccc(Nc2nc3cc(C(=O)O)ccc3c3cnccc23)c1
- IC50 [1]: 10.7 µM
- IC50 (K562): 5.9 µM
- IC50 (PC-3): 17.4 µM
- IC50 (MIA PaCa-2): 8.5 µM
- IC50 (Jurkat): 6.5 µM
- IC50 (cells): 12.9 µM
- IC50 (HCT-116): 9.5 µM

SMILES: O=C(O)c1ccc2c(c1)[nH]c(=O)c1ccsc12
- IC50 [4]: 0.7 µM
- inhibition [2]: 58%

SMILES: O=C(O)c1ccc2c(c1)nc(Nc1ccccc1Cl)c1ccncc12
- IC50 (Casein kinase II): 0.008 µM

SMILES: Clc1cccc(Nc2nc3cc(-c4nnc[nH]4)ccc3c3cnccc23)c1
- IC50 (Casein kinase II): > 0.5 µM

SMILES: O=C(O)c1ccc2c(c1)nc(Nc1ccc(Oc3ccccc3)cc1)c1ccncc12
- IC50 (Casein kinase II): 0.069 µM
